Source: ChEMBL document CHEMBL4689842, “EUbOPEN Chemogenomics Library wave 1” (2021)

Test system: Fibroblast
Experiment: Multiplex assay against human fibroblast
Format: toxicity, cell-based
How it was run: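 Imaging took place on a CQ1 microscope at 37°C and 5% CO2 once compound had been added to live cells stained at seeding with Hoechst33342, BioTracker Green Microtubule Cytoskeleton Dye, MitoTracker Red and Annexin V Alexa Fluor 680. CellPathfinder machine-learning gating classed cells as Hoechst high-intensity objects or normal cells, classed normal cells as having healthy, pyknosed or fragmented nuclei, and classed pyknosed cells as mitotic or apoptotic. Tubulin, mitochondrial-mass and membrane-permeability phenotypes are per cents of the healthy-nucleus cells.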

[1] = 12 h, 1 µM, compound concentration 1 uM, replicate 1
[2] = 12 h, 1 µM, compound concentration 1 uM, replicate 2
[3] = 12 h, 10 µM, compound concentration 10 uM, replicate 1
[4] = 12 h, 10 µM, compound concentration 10 uM, replicate 2
[5] = 24 h, 1 µM, compound concentration 1 uM, replicate 1
[6] = 24 h, 1 µM, compound concentration 1 uM, replicate 2
[7] = 24 h, 10 µM, compound concentration 10 uM, replicate 1
[8] = 24 h, 10 µM, compound concentration 10 uM, replicate 2
[9] = 48 h, 1 µM, compound concentration 1 uM, replicate 1
[10] = 48 h, 1 µM, compound concentration 1 uM, replicate 2
[11] = 48 h, 10 µM, compound concentration 10 uM, replicate 1
[12] = 48 h, 10 µM, compound concentration 10 uM, replicate 2

O=C(Nc1ccc(Cl)cc1)Nc1cccc(-c2cccc(N3CCCC3)n2)c1
Population Apoptotic (%) [1]: 45% | Population Fragmented Nuclei (%) [1]: 32% | Population Healthy Nuclei (%) [1]: 41% | Population Hoechst High Intensity Objects (%) [1]: 18% | Population Membrane Permeable-Phenotype (%) [1]: 43% | Population Mitochondria Different-Phenotype (%) [1]: 5% | Population Mitotic Cells (%) [1]: 54% | Population Normal (%) [1]: 81% | Population Pyknosed Nuclei (%) [1]: 26% | Population Tubulin-Different-Phenotype (%) [1]: 35% | Total Cell Count [1]: 110 | Population Apoptotic (%) [2]: 25% | Population Fragmented Nuclei (%) [2]: 17% | Population Healthy Nuclei (%) [2]: 76% | Population Hoechst High Intensity Objects (%) [2]: 7% | Population Membrane Permeable-Phenotype (%) [2]: 10% | Population Mitochondria Different-Phenotype (%) [2]: 8% | Population Mitotic Cells (%) [2]: 75% | Population Normal (%) [2]: 92% | Population Pyknosed Nuclei (%) [2]: 6% | Population Tubulin-Different-Phenotype (%) [2]: 12% | Total Cell Count [2]: 83 | Population Apoptotic (%) [3]: 66% | Population Fragmented Nuclei (%) [3]: 21% | Population Healthy Nuclei (%) [3]: 23% | Population Hoechst High Intensity Objects (%) [3]: 35% | Population Membrane Permeable-Phenotype (%) [3]: 40% | Population Mitochondria Different-Phenotype (%) [3]: 0% | Population Mitotic Cells (%) [3]: 34% | Population Normal (%) [3]: 64% | Population Pyknosed Nuclei (%) [3]: 54% | Population Tubulin-Different-Phenotype (%) [3]: 54% | Total Cell Count [3]: 142 | Population Apoptotic (%) [4]: 72% | Population Fragmented Nuclei (%) [4]: 3% | Population Healthy Nuclei (%) [4]: 78% | Population Hoechst High Intensity Objects (%) [4]: 7% | Population Membrane Permeable-Phenotype (%) [4]: 69% | Population Mitochondria Different-Phenotype (%) [4]: 7% | Population Mitotic Cells (%) [4]: 27% | Population Normal (%) [4]: 92% | Population Pyknosed Nuclei (%) [4]: 17% | Population Tubulin-Different-Phenotype (%) [4]: 74% | Total Cell Count [4]: 69 | Population Apoptotic (%) [5]: 50% | Population Fragmented Nuclei (%) [5]: 31% | Population Healthy Nuclei (%) [5]: 52% | Population Hoechst High Intensity Objects (%) [5]: 13% | Population Membrane Permeable-Phenotype (%) [5]: 23% | Population Mitochondria Different-Phenotype (%) [5]: 0% | Population Mitotic Cells (%) [5]: 50% | Population Normal (%) [5]: 86% | Population Pyknosed Nuclei (%) [5]: 15% | Population Tubulin-Different-Phenotype (%) [5]: 42% | Total Cell Count [5]: 103 | Population Apoptotic (%) [6]: 20% | Population Fragmented Nuclei (%) [6]: 18% | Population Healthy Nuclei (%) [6]: 75% | Population Hoechst High Intensity Objects (%) [6]: 6% | Population Membrane Permeable-Phenotype (%) [6]: 7% | Population Mitochondria Different-Phenotype (%) [6]: 3% | Population Mitotic Cells (%) [6]: 80% | Population Normal (%) [6]: 93% | Population Pyknosed Nuclei (%) [6]: 6% | Population Tubulin-Different-Phenotype (%) [6]: 12% | Total Cell Count [6]: 94 | Population Apoptotic (%) [7]: 91% | Population Fragmented Nuclei (%) [7]: 17% | Population Healthy Nuclei (%) [7]: 24% | Population Hoechst High Intensity Objects (%) [7]: 31% | Population Membrane Permeable-Phenotype (%) [7]: 45% | Population Mitochondria Different-Phenotype (%) [7]: 33% | Population Mitotic Cells (%) [7]: 8% | Population Normal (%) [7]: 68% | Population Pyknosed Nuclei (%) [7]: 58% | Population Tubulin-Different-Phenotype (%) [7]: 50% | Total Cell Count [7]: 145 | Population Apoptotic (%) [8]: 72% | Population Fragmented Nuclei (%) [8]: 13% | Population Healthy Nuclei (%) [8]: 54% | Population Hoechst High Intensity Objects (%) [8]: 25% | Population Membrane Permeable-Phenotype (%) [8]: 46% | Population Mitochondria Different-Phenotype (%) [8]: 15% | Population Mitotic Cells (%) [8]: 27% | Population Normal (%) [8]: 74% | Population Pyknosed Nuclei (%) [8]: 31% | Population Tubulin-Different-Phenotype (%) [8]: 46% | Total Cell Count [8]: 81 | Population Apoptotic (%) [9]: 55% | Population Fragmented Nuclei (%) [9]: 40% | Population Healthy Nuclei (%) [9]: 51% | Population Hoechst High Intensity Objects (%) [9]: 14% | Population Membrane Permeable-Phenotype (%) [9]: 33% | Population Mitochondria Different-Phenotype (%) [9]: 1% | Population Mitotic Cells (%) [9]: 44% | Population Normal (%) [9]: 85% | Population Pyknosed Nuclei (%) [9]: 7% | Population Tubulin-Different-Phenotype (%) [9]: 28% | Total Cell Count [9]: 135 | Population Apoptotic (%) [10]: 0% | Population Fragmented Nuclei (%) [10]: 28% | Population Healthy Nuclei (%) [10]: 70% | Population Hoechst High Intensity Objects (%) [10]: 12% | Population Membrane Permeable-Phenotype (%) [10]: 22% | Population Mitotic Cells (%) [10]: 100% | Population Normal (%) [10]: 87% | Population Pyknosed Nuclei (%) [10]: 1% | Population Tubulin-Different-Phenotype (%) [10]: 34% | Total Cell Count [10]: 107 | Population Apoptotic (%) [11]: 94% | Population Fragmented Nuclei (%) [11]: 19% | Population Healthy Nuclei (%) [11]: 17% | Population Hoechst High Intensity Objects (%) [11]: 45% | Population Membrane Permeable-Phenotype (%) [11]: 35% | Population Mitochondria Different-Phenotype (%) [11]: 28% | Population Mitotic Cells (%) [11]: 5% | Population Normal (%) [11]: 54% | Population Pyknosed Nuclei (%) [11]: 63% | Population Tubulin-Different-Phenotype (%) [11]: 50% | Total Cell Count [11]: 151 | Population Apoptotic (%) [12]: 95% | Population Fragmented Nuclei (%) [12]: 16% | Population Healthy Nuclei (%) [12]: 9% | Population Hoechst High Intensity Objects (%) [12]: 63% | Population Membrane Permeable-Phenotype (%) [12]: 27% | Population Mitochondria Different-Phenotype (%) [12]: 18% | Population Mitotic Cells (%) [12]: 4% | Population Normal (%) [12]: 36% | Population Pyknosed Nuclei (%) [12]: 73% | Population Tubulin-Different-Phenotype (%) [12]: 36% | Total Cell Count [12]: 325
